Bioassay records deposited in PubChem by The Scripps Research Institute Molecular Screening Center.
Rows were chosen to be rich in hits. Some 3% of all compounds tested hit in one or more screens of this group.
CHRM4 antagonist – blocks acetylcholine activation of human M4 receptor. inhibition, % at 3 µM. AID 624125. CHO-hM4 cells, ACh EC80, Fluo-8 calcium fluorescence. P08173. hit rate 0.73% among 360,000;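 active = inhibition above its plate's cutoff, the mean inhibition of sample wells plus 3 SD, cut at about 27% in these data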
TAAR1 antagonist – human TAAR1 antagonism; Q96RJ0; inhibition, % at 3 µM; AID 624466; CHO RD-HGA16 TAAR1, Fluo-8 calcium fluorescence, antagonist; hit rate 1.5% among 360,000;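 active = inhibition above a per-plate cutoff, the mean inhibition of test compounds on that plate plus 3 SD, cut at about 49% in these data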
Target sequence (Q96RJ0 whole entry, looked up): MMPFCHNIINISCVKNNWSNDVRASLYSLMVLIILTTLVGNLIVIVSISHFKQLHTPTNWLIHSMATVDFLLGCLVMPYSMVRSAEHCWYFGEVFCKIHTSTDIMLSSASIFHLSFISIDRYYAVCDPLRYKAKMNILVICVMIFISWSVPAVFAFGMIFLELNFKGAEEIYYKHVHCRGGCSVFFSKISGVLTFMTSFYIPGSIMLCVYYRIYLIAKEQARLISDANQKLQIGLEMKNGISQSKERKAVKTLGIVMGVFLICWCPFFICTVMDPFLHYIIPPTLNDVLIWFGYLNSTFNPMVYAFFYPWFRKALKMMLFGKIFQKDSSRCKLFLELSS
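Material: RD-HGA16 CHO cells with stable hTAAR1 and Gα16; Dosing: single nominal final test compound concentration of 3 µM; Schedule: seeding 17-24 h prior, 75-min 37 °C, 30-min RT dye loading; Detection: kinetic Fluo-8 calcium fluorescence measurement; Measure: % inhibition from peak post-agonist over basal fluorescence ratio; Benchmarks: vehicle and agonist controls.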
TAAR1 agonist – agonists of human TAAR1. CHO RD-HGA16 TAAR1, Fluo-8 calcium fluorescence; vehicle wells 0%, saturating PEA agonist 100%. activation, % at 3 µM. AID 624467. Q96RJ0. hit rate 0.99% among 360,000;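 active = activation above the mean activation of all test compounds in the run plus 3 SD, cut at about 38% in these data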
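System: CHO RD-HGA16 cells carrying human TAAR1 plus Gα16; Incubation: 17-24 h seeding, 75 min 37 °C dye, 30 min RT; Measured by: Fluo-8 fluorescence, 5 s baseline then 140 s kinetic read; Control set: DMSO and PEA EC100; Replication: single well for each compound.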
CHRM4 agonist – CHRM4 agonism in calcium assay. P08173. CHO-K1 hM4/Gqi5, Fluo-8 calcium fluorescence; vehicle 0%, full acetylcholine response 100%. activation, % at 3 µM. hit rate 0.14% among 360,000;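 active = activation above the run mean over all test wells plus 3 SD, cut at about 32% in these data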;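 note: peak over basal fluorescence ratio per well then scaled between controls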
M4 PAM – positive allosteric modulators of human muscarinic M4 receptor; P08173; CHO-K1 hM4/Gqi5, Fluo-8 calcium fluorescence, ACh EC20; 0% = ACh EC20, 100% = maximal ACh; activation, % at 3 µM; hit rate 0.4% among 360,000;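 active = activation above its plate's cutoff, the mean activation of sample wells plus 3 SD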
TAAR1 ag conf – human TAAR1 agonism, confirmed. hit rate 82% among 2,400. shares compounds with TAAR1 agonist. activation, % at 3 µM. CHO RD-HGA16 TAAR1, Fluo-8 calcium fluorescence; scaled: DMSO 0%, maximal phenethylamine 100%;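 active = activation above a cutoff set at the run's mean compound activation plus 3 SD, cut at about 39% in these data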
Ga16 nonsel ag – nonselective agonism, TAAR1 counter-screen | activation, % at 3 µM | AID 651787 | CHO-Ga16 parental, Fluo-8 calcium fluorescence; normalized to maximal ATP response, DMSO zero | hit rate 50% among 2,400 | shares compounds with TAAR1 agonist;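 active = activation above the run cutoff, the mean activation over all tested wells plus 3 SD, cut at about 12% in these data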
TAAR1 desens – human TAAR1 agonist that also desensitizes the receptor | shares compounds with TAAR1 agonist | CHO RD-HGA16 hTAAR1, Fluo-8 calcium, beta-PEA response inhibition | inhibition, % at 3 µM | hit rate 46% among 2,400 | AID 651951;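 active = inhibition above the run cutoff, the mean inhibition of all test compounds plus 3 SD, cut at about 49% in these data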;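 note: beta-PEA stimulus applied at its EC80; loss of beta-PEA calcium signal after compound pretreatment read as receptor desensitization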
Ga16 nonsel ant – counter-screen for TAAR1 agonists: nonselective Ga16 antagonists; shares compounds with TAAR1 agonist; CHO-Ga16 ATP-induced calcium, Fluo-8 fluorescence; inhibition, % at 3 µM; hit rate 39% among 2,400; AID 651952;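 active = inhibition above the plate's mean compound inhibition plus 3 SD, computed per plate, cut at about 22% in these data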
Numbers stand for hits.

`CC(C)(C)OC(=O)N[C@H]1C=C[C@@H](CC(=O)OCC(F)(F)F)C1` gave TAAR1 antagonist inactive and TAAR1 agonist inactive.
Cc1cccc(C(=O)NNC(=S)NC(=O)c2cccs2)c1 was read as CHRM4 antagonist inactive, TAAR1 antagonist 60, TAAR1 agonist 142, CHRM4 agonist 129, M4 PAM inactive, TAAR1 ag conf 120, Ga16 nonsel ag 95, TAAR1 desens 75 and Ga16 nonsel ant 53.
`O=[N+]([O-])C1=CC=C2C(=NC3(CCCCC3)N2O)C1=NCCc1ccccc1` gave CHRM4 antagonist inactive, TAAR1 antagonist inactive, TAAR1 agonist 44.2, CHRM4 agonist inactive, M4 PAM inactive, TAAR1 ag conf 78.6, Ga16 nonsel ag inactive, TAAR1 desens 50.4 and Ga16 nonsel ant inactive.
For Cc1cc(NC(=O)COC(=O)CCNS(=O)(=O)c2cccc(C(F)(F)F)c2)no1 the results were CHRM4 antagonist inactive, TAAR1 antagonist inactive, TAAR1 agonist inactive, CHRM4 agonist inactive and M4 PAM inactive.
Screening O=C(COc1ccc([N+](=O)[O-])cc1)N1CCc2ccccc2C1 returned CHRM4 antagonist inactive, TAAR1 antagonist inactive, TAAR1 agonist inactive, CHRM4 agonist inactive and M4 PAM inactive.
For CC(Oc1ccc(C(=O)c2ccccc2)cc1)C(=O)Nc1ccc(S(N)(=O)=O)cc1 (stereo unspecified) the results were CHRM4 antagonist inactive, TAAR1 antagonist inactive, TAAR1 agonist 74, CHRM4 agonist inactive, M4 PAM inactive, TAAR1 ag conf 61, Ga16 nonsel ag 31, TAAR1 desens inactive and Ga16 nonsel ant 36.
Screening CC1Cc2ccccc2N1C(=O)CN1C(=O)NC(C)(c2ccc3c(c2)OCCO3)C1=O (stereo unspecified) returned CHRM4 antagonist inactive, TAAR1 antagonist inactive, TAAR1 agonist 53, CHRM4 agonist inactive, M4 PAM inactive, TAAR1 ag conf 43, Ga16 nonsel ag inactive, TAAR1 desens inactive and Ga16 nonsel ant inactive.
`COc1ccccc1C(=O)NNC(=S)NC(=O)c1cccs1` gave CHRM4 antagonist inactive, TAAR1 antagonist inactive, TAAR1 agonist 106, CHRM4 agonist inactive, M4 PAM inactive, TAAR1 ag conf 103, Ga16 nonsel ag 77, TAAR1 desens inactive and Ga16 nonsel ant 38.
Screening COc1ccc(CCC(C)NCCc2ccc(Cl)cc2Cl)cc1 (stereo unspecified) returned CHRM4 antagonist inactive, TAAR1 antagonist inactive, TAAR1 agonist 48, CHRM4 agonist inactive, M4 PAM inactive, TAAR1 ag conf 48, Ga16 nonsel ag 22, TAAR1 desens inactive and Ga16 nonsel ant 24.
`CCCCCNCC(=O)Nc1cccc(C(=O)Nc2cccc(C(F)(F)F)c2)c1` gave CHRM4 antagonist inactive, TAAR1 antagonist 50, TAAR1 agonist 72, CHRM4 agonist inactive, M4 PAM inactive, TAAR1 ag conf 76, Ga16 nonsel ag 46, TAAR1 desens 56 and Ga16 nonsel ant 46.
`O=C(NCc1ccccc1)C(c1ccc(C(F)(F)F)cc1)n1c(=O)c(-c2cc3ccccc3[nH]2)nc2ccccc21` (stereo unspecified) gave CHRM4 antagonist inactive, TAAR1 antagonist inactive, TAAR1 agonist inactive, CHRM4 agonist inactive and M4 PAM inactive.
Screening CC(=O)C1=C(C)N(Cc2ccc(F)cc2)C(=S)NC1c1cccc(F)c1 (stereo unspecified) returned TAAR1 antagonist inactive and TAAR1 agonist inactive.
CCOc1ccc(C=NCC(O)c2ccccc2)cc1 (stereo unspecified) was read as CHRM4 antagonist inactive, TAAR1 antagonist 76, TAAR1 agonist 94, CHRM4 agonist inactive, M4 PAM inactive, TAAR1 ag conf 106, Ga16 nonsel ag inactive, TAAR1 desens 88 and Ga16 nonsel ant inactive.
COc1cc(C(C)=O)ccc1OCC(O)CNCC(O)c1ccccc1 (stereo unspecified) was read as CHRM4 antagonist inactive, TAAR1 antagonist inactive, TAAR1 agonist 91, CHRM4 agonist inactive, M4 PAM inactive, TAAR1 ag conf 98, Ga16 nonsel ag inactive, TAAR1 desens 74 and Ga16 nonsel ant inactive.
CCCCN(CCCNC(=S)NCCCc1cnc[nH]1)c1ccc(Br)cn1 was read as CHRM4 antagonist inactive, TAAR1 antagonist inactive, TAAR1 agonist inactive, CHRM4 agonist inactive and M4 PAM inactive.
Cc1cccc(C(=O)NNC(=S)NC(=O)c2ccccc2)c1 was read as CHRM4 antagonist inactive, TAAR1 antagonist 107, TAAR1 agonist 169, CHRM4 agonist 118, M4 PAM inactive, TAAR1 ag conf 133, Ga16 nonsel ag 105, TAAR1 desens 92 and Ga16 nonsel ant 75.
`CN(Cc1nc(-c2cnccn2)no1)CC(O)c1ccccc1` (stereo unspecified) gave CHRM4 antagonist inactive, TAAR1 antagonist inactive, TAAR1 agonist inactive, CHRM4 agonist inactive and M4 PAM inactive.
For CCOC1=C2[C@H](c3ccc(Cl)cc3)N(S(=O)(=O)c3ccc(C)cc3)C[C@H]2n2c(=O)n(-c3ccccc3)c(=O)n2C1 the results were CHRM4 antagonist inactive, TAAR1 antagonist inactive, TAAR1 agonist inactive, CHRM4 agonist inactive and M4 PAM inactive.
For CN(c1cccc(NC(=O)Nc2cccc(Cl)c2)c1)S(C)(=O)=O the results were CHRM4 antagonist inactive, TAAR1 antagonist inactive, TAAR1 agonist 42.6, CHRM4 agonist inactive, M4 PAM inactive, TAAR1 ag conf inactive, Ga16 nonsel ag inactive, TAAR1 desens inactive and Ga16 nonsel ant 29.0.
Screening Cc1ccccc1CSc1nnc(-c2ccncc2)o1 returned CHRM4 antagonist inactive, TAAR1 antagonist inactive, TAAR1 agonist inactive, CHRM4 agonist inactive and M4 PAM inactive.
`Cc1ccc(SCC(=O)Nc2ccc(N3CCN(C)CC3)c(F)c2)cc1` gave CHRM4 antagonist inactive, TAAR1 antagonist inactive, TAAR1 agonist 49, CHRM4 agonist inactive, M4 PAM inactive, TAAR1 ag conf 69, Ga16 nonsel ag inactive, TAAR1 desens inactive and Ga16 nonsel ant inactive.
`O=C(c1ccccc1)c1sc(N2CCCCCC2)nc1-c1ccccc1` gave CHRM4 antagonist inactive, TAAR1 antagonist inactive, TAAR1 agonist inactive, CHRM4 agonist inactive and M4 PAM inactive.
